Results from ChEMBL document CHEMBL5036324 (J Med Chem, 2021).
Calls of active or inactive are those of the source. The calls are words filed in the database; no cut-off is given here.

Key:
[1] = Subacute toxicity in BALB/c mouse assessed as pathological changes in spleen at 15 mg/kg, ip administered as single dose by H and E staining based microscopic analysis; format: organism-based; conditions: in vivo
Procedure, shortened: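 Subacute toxicity study in BALB/c mice given ip TLR7/8 agonist. Tissues from treated and control mice were examined by hematoxylin and eosin staining.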

[2] = molecular target: T1, Toll-like receptor 7 (Homo sapiens) (UniProt Q9NYK1); assay: Agonist activity at human TLR7 expressed in HEK-Blue hTLR7 cells assessed as activation of NFkappaB incubated for 6 to 16 hrs by SEAP reporter gene based assay; format: cell-based; conditions: filed as agonist, time 6-16 hrs
T1 sequence (whole entry): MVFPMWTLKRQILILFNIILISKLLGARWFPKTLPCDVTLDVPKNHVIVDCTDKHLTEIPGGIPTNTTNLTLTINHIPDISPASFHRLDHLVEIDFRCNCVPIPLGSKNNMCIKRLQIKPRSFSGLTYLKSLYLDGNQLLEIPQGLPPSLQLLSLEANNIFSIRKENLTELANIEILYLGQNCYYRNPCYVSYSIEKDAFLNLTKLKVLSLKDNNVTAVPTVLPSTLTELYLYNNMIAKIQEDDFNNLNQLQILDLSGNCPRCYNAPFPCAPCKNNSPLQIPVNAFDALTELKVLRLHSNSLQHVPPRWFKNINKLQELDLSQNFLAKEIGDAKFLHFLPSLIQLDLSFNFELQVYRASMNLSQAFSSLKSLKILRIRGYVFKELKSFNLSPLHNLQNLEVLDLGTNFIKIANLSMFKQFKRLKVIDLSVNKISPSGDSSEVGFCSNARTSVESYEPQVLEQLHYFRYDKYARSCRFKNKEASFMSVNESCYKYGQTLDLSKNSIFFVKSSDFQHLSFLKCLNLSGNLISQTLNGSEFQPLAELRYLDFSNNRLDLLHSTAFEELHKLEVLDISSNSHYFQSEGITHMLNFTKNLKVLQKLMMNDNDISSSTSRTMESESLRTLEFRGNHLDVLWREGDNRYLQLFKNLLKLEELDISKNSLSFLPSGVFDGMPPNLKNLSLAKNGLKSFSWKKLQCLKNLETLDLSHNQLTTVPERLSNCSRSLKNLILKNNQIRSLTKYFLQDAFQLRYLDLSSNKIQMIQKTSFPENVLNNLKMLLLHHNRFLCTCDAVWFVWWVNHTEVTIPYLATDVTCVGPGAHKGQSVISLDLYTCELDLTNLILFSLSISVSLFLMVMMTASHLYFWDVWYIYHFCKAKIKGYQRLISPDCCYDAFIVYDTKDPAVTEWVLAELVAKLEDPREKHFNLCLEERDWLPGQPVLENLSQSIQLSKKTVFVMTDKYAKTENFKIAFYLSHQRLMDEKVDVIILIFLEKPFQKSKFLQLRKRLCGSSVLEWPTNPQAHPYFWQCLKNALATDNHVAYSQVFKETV
Procedure, shortened: (§1)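 HEK293-derived SEAP reporter cells stably expressing the matching human TLR (2, 3, 4, 7, 8 or 9), kept under selection antibiotics. SEAP is driven by an NF-κB/AP-1-inducible promoter. HEK-Blue Null2-k (no TLR7/8) serves as the parental line. Cells were given escalating concentrations of stimuli for 6−16 h, then SEAP was read with HEK-Blue detection at 620 nm.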

[3] = molecular target: T2, Toll-like receptor 9 (Homo sapiens) (UniProt Q9NR96); assay: Agonist activity at human TLR9 expressed in HEK-Blue hTLR9 cells assessed as activation of NFkappaB incubated for 6 to 16 hrs by SEAP reporter gene based assay; format: cell-based; conditions: time 6-16 hrs; procedure, shortened: as §1
T2 sequence (whole entry): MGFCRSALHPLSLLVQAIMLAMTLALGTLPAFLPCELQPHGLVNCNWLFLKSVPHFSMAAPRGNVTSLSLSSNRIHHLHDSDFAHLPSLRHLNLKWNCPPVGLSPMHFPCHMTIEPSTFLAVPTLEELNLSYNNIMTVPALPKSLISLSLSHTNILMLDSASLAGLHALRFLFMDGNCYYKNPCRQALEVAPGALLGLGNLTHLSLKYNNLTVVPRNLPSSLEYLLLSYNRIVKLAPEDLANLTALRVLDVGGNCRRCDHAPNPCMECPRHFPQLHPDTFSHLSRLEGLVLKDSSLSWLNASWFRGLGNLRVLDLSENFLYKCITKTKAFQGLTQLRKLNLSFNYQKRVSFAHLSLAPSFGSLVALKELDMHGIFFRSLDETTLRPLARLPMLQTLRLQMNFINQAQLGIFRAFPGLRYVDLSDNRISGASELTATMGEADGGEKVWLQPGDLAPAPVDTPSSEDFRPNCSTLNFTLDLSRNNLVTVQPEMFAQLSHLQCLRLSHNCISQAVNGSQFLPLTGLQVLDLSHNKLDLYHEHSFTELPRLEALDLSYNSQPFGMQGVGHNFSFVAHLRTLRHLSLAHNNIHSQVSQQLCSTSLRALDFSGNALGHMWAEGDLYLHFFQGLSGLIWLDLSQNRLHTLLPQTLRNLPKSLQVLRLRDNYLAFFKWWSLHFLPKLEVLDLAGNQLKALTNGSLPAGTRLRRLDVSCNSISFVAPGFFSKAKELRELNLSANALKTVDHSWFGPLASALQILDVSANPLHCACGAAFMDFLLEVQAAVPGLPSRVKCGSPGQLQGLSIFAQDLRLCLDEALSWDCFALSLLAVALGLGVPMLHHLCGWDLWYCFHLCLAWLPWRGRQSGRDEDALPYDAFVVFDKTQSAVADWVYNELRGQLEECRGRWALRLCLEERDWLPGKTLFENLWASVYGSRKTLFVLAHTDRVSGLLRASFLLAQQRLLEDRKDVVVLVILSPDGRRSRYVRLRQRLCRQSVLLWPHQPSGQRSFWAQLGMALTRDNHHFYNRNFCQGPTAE

[4] = molecular target: TLR7 and TLR8 (Homo sapiens) (UniProt Q9NYK1+Q9NR97); assay: Agonist activity at human TLR7/8 expressed in human PBMC cells assessed as induction of IFN-alpha production at 0.5 ug/ml incubated for 24 hrs by multiplexed immunoassay; format: cell-based; conditions: filed as agonist, dose 0.5 µg/ml
Procedure, shortened: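 PBMCs from five healthy donors, at 3.0 × 10⁶ cells/mL, received one compound concentration for 24 h. Cytokines in centrifuged supernatants were measured in duplicate with a multiplex magnetic bead cytokine panel.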

Sequence of TLR7 and TLR8 (Homo sapiens) (Q9NR97 whole entry, looked up, one chain of several): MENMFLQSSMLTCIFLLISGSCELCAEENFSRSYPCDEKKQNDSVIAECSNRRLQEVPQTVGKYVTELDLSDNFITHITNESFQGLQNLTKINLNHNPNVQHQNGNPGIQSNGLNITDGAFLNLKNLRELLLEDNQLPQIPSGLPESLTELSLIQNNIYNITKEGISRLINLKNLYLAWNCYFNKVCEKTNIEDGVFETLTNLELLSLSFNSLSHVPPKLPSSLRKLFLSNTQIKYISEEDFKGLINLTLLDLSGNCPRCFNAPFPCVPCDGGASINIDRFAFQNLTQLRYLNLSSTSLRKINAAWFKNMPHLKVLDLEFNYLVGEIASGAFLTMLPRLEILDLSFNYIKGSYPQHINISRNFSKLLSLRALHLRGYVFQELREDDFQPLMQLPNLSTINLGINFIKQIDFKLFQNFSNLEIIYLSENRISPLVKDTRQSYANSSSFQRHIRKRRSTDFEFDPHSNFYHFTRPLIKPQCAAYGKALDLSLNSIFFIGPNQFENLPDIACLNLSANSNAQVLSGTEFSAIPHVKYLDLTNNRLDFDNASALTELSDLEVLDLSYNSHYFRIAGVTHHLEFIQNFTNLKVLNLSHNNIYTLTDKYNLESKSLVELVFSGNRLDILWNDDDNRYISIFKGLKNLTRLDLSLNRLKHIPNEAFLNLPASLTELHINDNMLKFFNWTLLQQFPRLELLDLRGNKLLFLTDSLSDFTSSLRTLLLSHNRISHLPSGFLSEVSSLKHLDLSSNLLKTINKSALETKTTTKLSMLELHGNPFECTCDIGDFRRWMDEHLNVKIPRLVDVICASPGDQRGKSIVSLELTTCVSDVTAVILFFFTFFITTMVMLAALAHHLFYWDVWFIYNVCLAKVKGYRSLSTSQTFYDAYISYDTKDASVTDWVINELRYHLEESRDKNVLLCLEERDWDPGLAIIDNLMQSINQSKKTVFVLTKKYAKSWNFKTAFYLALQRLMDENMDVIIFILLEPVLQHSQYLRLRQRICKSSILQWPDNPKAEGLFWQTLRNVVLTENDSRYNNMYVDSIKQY

SMILES	Activity [1]	Activity [2]	Activity [3]	Activity [4]
COCCNc1nc(N)nc2ccc(Cc3ccc(CN(C)C)cc3)nc12	Non-Toxic	Active	inactive	Active
CCCCNc1nc(N)nc2ccc(Cc3ccc(CN(C)C)cc3)nc12	Non-Toxic	Active	inactive	Active
